This note sets out measurements from ChEMBL document CHEMBL1139344, “Antagonists of the human A(2A) adenosine receptor. 4. Design, synthesis, and preclinical evaluation of 7-aryltriazolo[4,5-d]pyrimidines” (J Med Chem, 2009).

Values after ≈ are worked out from the molar mass of the structure shown. Active and inactive are the calls of the source. The calls are words filed in the database; no cut-off is given here. Where only a bound is given, the exact number is not on record here.

Data set [1] relates to Rattus norvegicus. Put plainly: Reversal of haloperidol-induced hypolocomotion in Sprague-Dawley rat assessed as time spent for locomotor activity at 1 mg/kg, po administered 120 mins prior to testing done for 60 mins. Also noted: dose 1 mg/kg. The class given is functional, organism-based. In short, it runs like this: (§1)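 Haloperidol (0.2 mg/kg ip) used to induce hypolocomotion; antagonist given orally over 0.01-10 mg/kg in mouse and rat; activity scored as time spent active during a 60 min session; p < 0.05 versus vehicle (+haloperidol) control; minimal effective dose taken as lowest active dose.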

For data set [2], the system named is Mus musculus. Put plainly: Reversal of haloperidol-induced hypolocomotion in TO mouse assessed as time spent for locomotor activity at 0.3 mg/kg, po administered 15 mins prior to testing done for 60 mins. The class given is functional, organism-based. Also noted: dose 0.3 mg/kg. In short, it runs like this: as §1
Data set [3] can be described thus: Apparent permeability across human Caco-2 cell membrane. The class given is ADME, cell-based. To be noted: read-out: permeability.
Data set [4] in a line: Half life in Sprague-Dawley rat at 2 mg/kg, iv. The class given is ADME, organism-based. Also noted: dose 2 mg/kg, route intravenous. The following applies: in vivo.
Data set [5] is described as follows: Oral bioavailability in Sprague-Dawley rat. The following applies: in vivo. The class given is ADME, organism-based.
The next data set deals with Brain. Nature of the data set: Drug uptake in Sprague-Dawley rat brain at 2 mg/kg, iv. The class given is ADME, organism-based. Also noted: dose 2 mg/kg, route intravenous. The following applies: in vivo. In short, it runs like this: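 Male Sprague-Dawley rats dosed intravenously at 2 mg kg^-1; brain uptake calculated as brain/plasma AUClast ratio.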
The nature of data set [6]: Tmax in Sprague-Dawley rat at 2 mg/kg, iv. The following applies: in vivo. Also noted: dose 2 mg/kg, route intravenous. The class given is ADME, organism-based.
The target in data set [7] is Voltage-gated inwardly rectifying potassium channel KCNH2 (Homo sapiens, UniProt Q12809). Put plainly: Binding affinity to human ERG at 30 uM by patch clamp technique. The procedure, abridged:
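hERG potassium channel examined by patch clamp at concentrations up to 30 µM, the maximal concentration reached in the protocol; response compared with vehicle alone.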

Data set [8] has as its system Mus musculus. Nature of the data set: Toxicity in mouse at 100 mg/kg administered for 4 days. Also noted: dose 100 mg/kg. The class given is organism-based. The following applies: in vivo, 96 h.
In data set [9] the test system is Mus musculus. Nature of the data set: Increase in locomotor activity in mouse at 100 mg/kg administered for 4 days. Also noted: dose 100 mg/kg. The class given is functional, organism-based.
Data set [10] deals with T1, Adenosine receptor A2a (Homo sapiens, UniProt P29274). To be noted: CHO-K1.
T1 sequence (P29274 whole entry): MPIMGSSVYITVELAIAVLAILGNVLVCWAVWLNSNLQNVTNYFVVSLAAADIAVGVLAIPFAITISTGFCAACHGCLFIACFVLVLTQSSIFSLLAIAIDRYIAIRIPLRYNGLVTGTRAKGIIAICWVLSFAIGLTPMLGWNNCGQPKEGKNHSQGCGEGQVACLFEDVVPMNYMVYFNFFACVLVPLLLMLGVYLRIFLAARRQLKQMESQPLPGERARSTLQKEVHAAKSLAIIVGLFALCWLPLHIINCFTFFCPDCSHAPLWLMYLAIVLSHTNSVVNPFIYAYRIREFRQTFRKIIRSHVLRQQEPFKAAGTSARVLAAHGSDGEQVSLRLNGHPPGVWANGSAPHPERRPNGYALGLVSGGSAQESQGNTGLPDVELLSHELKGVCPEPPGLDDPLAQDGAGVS
The target in data set [11] is T2, Adenosine receptor A1 (Homo sapiens) (UniProt P30542).
T2 sequence (whole entry): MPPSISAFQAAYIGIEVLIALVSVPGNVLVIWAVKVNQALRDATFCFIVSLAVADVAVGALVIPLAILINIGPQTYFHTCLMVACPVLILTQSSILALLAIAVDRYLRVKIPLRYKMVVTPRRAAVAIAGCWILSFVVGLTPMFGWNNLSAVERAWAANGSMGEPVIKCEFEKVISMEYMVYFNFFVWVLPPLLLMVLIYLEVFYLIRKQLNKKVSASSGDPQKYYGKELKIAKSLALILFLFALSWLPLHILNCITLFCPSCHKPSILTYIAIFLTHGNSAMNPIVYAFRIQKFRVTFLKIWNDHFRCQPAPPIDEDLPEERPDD
The following applies: CHO-K1.

In data set [12] the target is T3, Adenosine receptor A2b (Homo sapiens) (UniProt P29275).
T3 sequence (whole entry): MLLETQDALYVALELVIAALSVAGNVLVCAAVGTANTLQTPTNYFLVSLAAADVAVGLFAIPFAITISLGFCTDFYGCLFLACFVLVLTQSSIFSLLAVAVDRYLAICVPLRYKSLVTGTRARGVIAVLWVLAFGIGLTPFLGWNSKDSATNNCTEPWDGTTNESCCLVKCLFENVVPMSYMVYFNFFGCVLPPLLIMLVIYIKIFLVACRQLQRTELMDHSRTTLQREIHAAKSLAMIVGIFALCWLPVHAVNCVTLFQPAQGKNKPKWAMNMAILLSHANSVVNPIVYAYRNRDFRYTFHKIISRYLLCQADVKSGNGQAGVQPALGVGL
To be noted: CHO-K1.

Data set [13] concerns the target T4, Adenosine receptor A3 (Homo sapiens) (UniProt P0DMS8).
T4 sequence (whole entry): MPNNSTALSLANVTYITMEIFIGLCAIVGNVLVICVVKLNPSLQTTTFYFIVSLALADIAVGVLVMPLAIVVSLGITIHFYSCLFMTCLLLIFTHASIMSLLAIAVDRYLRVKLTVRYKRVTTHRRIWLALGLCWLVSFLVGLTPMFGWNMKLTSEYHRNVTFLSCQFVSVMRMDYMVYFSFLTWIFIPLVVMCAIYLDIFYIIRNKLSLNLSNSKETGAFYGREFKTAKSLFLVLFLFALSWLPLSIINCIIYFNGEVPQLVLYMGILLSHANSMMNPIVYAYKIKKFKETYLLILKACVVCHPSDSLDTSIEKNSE
The following applies: CHO-K1.

Data set [14] deals with T1, Adenosine receptor A2a. Put plainly: Displacement of radioligand from human recombinant adenosine A2A receptor at 21 degC after 90 mins by cell-based microplate scintillation counting.
The target in another data set is T5, Adenosine receptor A1 (Homo sapiens, UniProt P30542).
T5 sequence (P30542 whole entry): T2 sequence (whole entry)
Put plainly: Displacement of radioligand from human recombinant adenosine A1 receptor at 21 degC after 90 mins by cell-based microplate scintillation counting.

Another data set deals with T6, Adenosine receptor A2b (Homo sapiens, UniProt P29275).
T6 sequence (P29275 whole entry): T3 sequence (whole entry)
Put plainly: Displacement of radioligand from human recombinant adenosine A2B receptor at 21 degC after 60 mins by cell-based microplate scintillation counting.

The next data set has as its target T7, Adenosine receptor A3 (Homo sapiens, UniProt P0DMS8).
T7 sequence (P0DMS8 whole entry): T4 sequence (whole entry)
Nature of the data set: Displacement of radioligand from human recombinant adenosine A3 receptor at 21 degC after 60 mins by cell-based microplate scintillation counting.

Data set [15] deals with Mus musculus. Nature of the data set: Reversal of haloperidol-induced hypolocomotion in TO mouse assessed as time spent for locomotor activity at 30 mg/kg, po administered 15 mins prior and measured for 60 mins. Also noted: dose 30 mg/kg. The class given is functional, organism-based.
The test system of data set [16] is Rattus norvegicus. Nature of the data set: Reversal of haloperidol-induced hypolocomotion in Sprague-Dawley rat assessed as time spent for locomotor activity at 30 mg/kg, po administered 120 mins prior and measured for 60 mins. The class given is functional, organism-based. Also noted: dose 30 mg/kg.
The test system of the next data set is Liver microsomes. Put plainly: Metabolic stability in rat liver microsomes after 30 mins. The class given is ADME, Microsome. The following applies: 0.5 h. The procedure, abridged: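 Turnover by rodent liver microsomes measured as percent turnover after 30 min.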
The nature of data set [17]: Aqueous solubility in phosphate buffered saline. The class given is physicochemical.
For data set [18], the species on record is Homo sapiens. Nature of the data set: Selectivity for human recombinant adenosine A2A receptor over human recombinant adenosine A1 receptor by cell-based assay.
For data set [19], the species on record is Homo sapiens. Put plainly: Selectivity for human recombinant adenosine A2A receptor over human recombinant adenosine A3 receptor by cell-based assay.
The species named for data set [20] is Homo sapiens. Put plainly: Selectivity for human recombinant adenosine A2A receptor over human recombinant adenosine A2B receptor by cell-based assay.

Chain of Voltage-gated inwardly rectifying potassium channel KCNH2 (Q12809 whole entry): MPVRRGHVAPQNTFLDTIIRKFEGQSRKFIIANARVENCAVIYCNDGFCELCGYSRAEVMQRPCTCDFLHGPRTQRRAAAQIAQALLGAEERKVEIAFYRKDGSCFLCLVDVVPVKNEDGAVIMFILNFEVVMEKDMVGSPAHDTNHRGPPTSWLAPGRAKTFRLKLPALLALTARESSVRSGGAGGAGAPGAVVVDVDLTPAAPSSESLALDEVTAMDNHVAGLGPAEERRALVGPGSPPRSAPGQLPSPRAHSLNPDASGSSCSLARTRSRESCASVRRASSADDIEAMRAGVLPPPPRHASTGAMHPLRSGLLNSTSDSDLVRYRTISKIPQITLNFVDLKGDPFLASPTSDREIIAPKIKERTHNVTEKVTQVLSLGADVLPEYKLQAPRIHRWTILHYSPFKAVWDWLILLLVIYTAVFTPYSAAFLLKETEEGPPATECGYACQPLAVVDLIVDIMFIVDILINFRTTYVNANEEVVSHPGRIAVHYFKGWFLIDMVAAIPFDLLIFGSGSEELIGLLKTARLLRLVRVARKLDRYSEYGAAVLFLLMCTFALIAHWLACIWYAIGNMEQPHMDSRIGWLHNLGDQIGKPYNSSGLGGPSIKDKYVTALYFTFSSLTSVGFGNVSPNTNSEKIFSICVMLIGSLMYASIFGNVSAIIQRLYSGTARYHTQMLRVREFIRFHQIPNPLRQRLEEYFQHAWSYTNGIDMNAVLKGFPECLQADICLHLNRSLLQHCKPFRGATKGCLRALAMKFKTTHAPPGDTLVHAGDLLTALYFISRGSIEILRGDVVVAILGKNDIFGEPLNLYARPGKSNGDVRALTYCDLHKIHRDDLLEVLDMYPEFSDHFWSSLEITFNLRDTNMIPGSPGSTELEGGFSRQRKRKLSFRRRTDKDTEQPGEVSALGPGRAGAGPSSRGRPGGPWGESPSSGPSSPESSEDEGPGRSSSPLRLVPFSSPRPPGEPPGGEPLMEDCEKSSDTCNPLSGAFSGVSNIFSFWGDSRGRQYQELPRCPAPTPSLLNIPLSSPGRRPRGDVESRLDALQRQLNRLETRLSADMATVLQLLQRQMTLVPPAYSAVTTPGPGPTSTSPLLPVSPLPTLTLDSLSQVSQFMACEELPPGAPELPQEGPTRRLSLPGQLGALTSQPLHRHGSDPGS

As for `CCn1c(=O)c2c(nc(/C=C/c3ccc(OC)c(OC)c3)n2C)n(CC)c1=O`, the outcome with Rattus norvegicus [1] and with Mus musculus [2] was Active.
On to `Cc1cc(Cn2nnc3c(-c4ccco4)nc(N)nc32)ccc1N` [VIPADENANT], for which the Papp in data set [3] came to 11 ×10⁻⁶ cm/s. For the same molecule, in [4], the half-life was 120 min. Further, in data set [5], the bioavailability was found to be 35%. The same molecule registered a Drug uptake in the data set on Brain of 57%. In addition, the time of peak concentration (Tmax) in [6] was determined as 30 min. Further, the Activity result in data set [7] is given as “Not Active”; in the data set with Mus musculus [8], “Non-toxic”.
For the molecule `Cc1cc(Cn2nnc3c(-c4ccco4)nc(N)nc32)ccc1N`, the result in the data set on Mus musculus [9] was Active. Further, the KA at Adenosine receptor A2a [10] turned out to be 0.58 nM; in [11], 95 nM; in [12], 31 nM; in data set [13], 1500 nM.
On to `Nc1nc(-c2ccco2)c2nnn(Cc3ccc(F)cc3F)c2n1`, for which the Ki is 2 nM on Adenosine receptor A2a [14], 118 nM on Adenosine receptor A1, 226 nM on Adenosine receptor A2b and 1180 nM at Adenosine receptor A3. The outcome in the data set with Mus musculus [15] and in the data set on Rattus norvegicus [16] was inactive. In addition, the Stability result in the data set on Liver microsomes is reported as “Stable”. The molecule further had a solubility in data set [17] of 30 µM (≈ 9.85 µg/mL). For the same molecule, the fold change (FC) in the data set listed under Homo sapiens [18], in the data set listed under Homo sapiens [19] and in the data set filed under Homo sapiens [20] was greater than 50 in each case.
